The test system of this assay is Hep 3B2. Briefly: Cytotoxicity against human Hep3B cells assessed as reduction in cell viability after 24 hrs in normoxic condition by MTT assay. The assay is classed as cell-based. The method, boiled down:
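Hep3B viability by MTT assay after 24 h compound treatment under normoxia; table values are means, n=3.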
In general terms: Formazan colour is commonly taken as a measure of viable cells.

On to `Cc1ccc(COC(=O)[C@]23CC[C@@H](C)[C@H](C)[C@H]2C2=CC[C@@H]4[C@@]5(C)CC/C(=N\NC(=N)N)C(C)(C)[C@@H]5CC[C@@]4(C)[C@]2(C)CC3)cc1`, for which the IC50 turned out to be 18 µM.
The result for `C[C@H]1[C@H](C)CC[C@]2(C(=O)O)CC[C@]3(C)C(=CC[C@@H]4[C@@]5(C)CC(=C\c6cccc(Cl)c6)/C(=N\NC(=N)N)C(C)(C)[C@@H]5CC[C@]43C)[C@H]12` reads greater than 100 µM; that for `C[C@H]1[C@H](C)CC[C@]2(C(=O)O)CC[C@]3(C)C(=CC[C@@H]4[C@@]5(C)CC/C(=N\NC(N)=O)C(C)(C)[C@@H]5CC[C@]43C)[C@H]12`, 69.8 µM.
Next, `C[C@H]1[C@H](C)CC[C@]2(C(=O)O)CC[C@]3(C)C(=CC[C@@H]4[C@@]5(C)CC(=C\c6cccc(F)c6)/C(=N\NC(=N)N)C(C)(C)[C@@H]5CC[C@]43C)[C@H]12`: 10.5 µM; `C[C@H]1[C@H](C)CC[C@]2(C(=O)OCc3cccc(Cl)c3)CC[C@]3(C)C(=CC[C@@H]4[C@@]5(C)CC/C(=N\NC(=N)N)C(C)(C)[C@@H]5CC[C@]43C)[C@H]12`: 34.1 µM.
Next, `C[C@H]1[C@H](C)CC[C@]2(C(=O)O)CC[C@]3(C)C(=CC[C@@H]4[C@@]5(C)CC(=C\c6ccco6)/C(=N\NC(=N)N)C(C)(C)[C@@H]5CC[C@]43C)[C@H]12`: greater than 100 µM; `CCCCCOC(=O)[C@]12CC[C@@H](C)[C@H](C)[C@H]1C1=CC[C@@H]3[C@@]4(C)CC/C(=N\NC(=N)N)C(C)(C)[C@@H]4CC[C@@]3(C)[C@]1(C)CC2`: 22 µM; `C[C@H]1[C@H](C)CC[C@]2(C(=O)O)CC[C@]3(C)C(=CC[C@@H]4[C@@]5(C)CC(=C\c6ccc(Cl)cc6Cl)/C(=N\NC(=N)N)C(C)(C)[C@@H]5CC[C@]43C)[C@H]12`: greater than 100 µM.
For `C[C@H]1[C@H](C)CC[C@]2(C(=O)O)CC[C@]3(C)C(=CC[C@@H]4[C@@]5(C)CC(=C\c6ccccc6F)/C(=N\NC(=N)N)C(C)(C)[C@@H]5CC[C@]43C)[C@H]12`, the IC50 was greater than 100 µM.
Next, `C[C@H]1[C@H](C)CC[C@]2(C(=O)O)CC[C@]3(C)C(=CC[C@@H]4[C@@]5(C)CC/C(=N\NC(N)=S)C(C)(C)[C@@H]5CC[C@]43C)[C@H]12`: greater than 100 µM.
As for `C[C@H]1[C@H](C)CC[C@]2(C(=O)O)CC[C@]3(C)C(=CC[C@@H]4[C@@]5(C)CC(=C\c6c(Cl)cccc6Cl)/C(=N\NC(=N)N)C(C)(C)[C@@H]5CC[C@]43C)[C@H]12`, the IC50 is greater than 100 µM.
Next, `C[C@H]1[C@H](C)CC[C@]2(C(=O)O)CC[C@]3(C)C(=CC[C@@H]4[C@@]5(C)CC(=C\c6cccs6)/C(=N\NC(=N)N)C(C)(C)[C@@H]5CC[C@]43C)[C@H]12`: greater than 100 µM.
The result for `C[C@H]1[C@H](C)CC[C@]2(C(=O)O)CC[C@]3(C)C(=CC[C@@H]4[C@@]5(C)CC(=C\c6ccc(F)cc6)/C(=N\NC(=N)N)C(C)(C)[C@@H]5CC[C@]43C)[C@H]12` reads greater than 100 µM.
For `C[C@H]1[C@H](C)CC[C@]2(C(=O)O)CC[C@]3(C)C(=CC[C@@H]4[C@@]5(C)CC(=C\c6cccc7ccccc67)/C(=N\NC(=N)N)C(C)(C)[C@@H]5CC[C@]43C)[C@H]12`, the IC50 was greater than 100 µM.
Next, `CCOC(=O)[C@]12CC[C@@H](C)[C@H](C)[C@H]1C1=CC[C@@H]3[C@@]4(C)CC/C(=N\NC(=N)N)C(C)(C)[C@@H]4CC[C@@]3(C)[C@]1(C)CC2`: 6 µM; `COC(=O)[C@]12CC[C@@H](C)[C@H](C)[C@H]1C1=CC[C@@H]3[C@@]4(C)CC/C(=N\NC(=N)N)C(C)(C)[C@@H]4CC[C@@]3(C)[C@]1(C)CC2`: greater than 100 µM; `C[C@H]1[C@H](C)CC[C@]2(C(=O)O)CC[C@]3(C)C(=CC[C@@H]4[C@@]5(C)CC(=C\c6ccccc6Br)/C(=N\NC(=N)N)C(C)(C)[C@@H]5CC[C@]43C)[C@H]12`: greater than 100 µM.

What is called IC50 is the point on the concentration scale where inhibition reaches its midpoint.

The values are drawn from ChEMBL document CHEMBL4368925, “Design, synthesis, and screening of novel ursolic acid derivatives as potential anti-cancer agents that target the HIF-1α pathway” (Bioorg Med Chem Lett, 2019).
